Experimental data as given in ChEMBL document CHEMBL3603779, “Identification and Optimization of Benzimidazole Sulfonamides as Orally Bioavailable Sphingosine 1-Phosphate Receptor 1 Antagonists with in Vivo Activity” (J Med Chem, 2015).
Activity calls are given as the source filed them. The rule behind the calls is not given here.

How the values were obtained:
[1] = molecular target: T1, Sphingosine 1-phosphate receptor 1 (Homo sapiens, UniProt P21453); assay: Antagonist activity against human S1P1 receptor expressed in human U2OS cells co-expressing GFP assessed as inhibition of S1P-induced receptor translocation; assay type: cell-based
Outline: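 Cellular S1P1 translocation (internalization) assay with antagonist; EC50 reported as mean of at least three separate determinations ± standard deviation.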

[2] = Intrinsic clearance in human liver microsomes pre-incubated at 37 degC for 5 mins before NADPH addition by LCMS/MS method; assay type: ADME; settings: read-out: CLH
[3] = molecular target: Cytochrome P450 2D6 (Homo sapiens, UniProt P10635); assay: Inhibition of CYP2D6 in human liver microsomes incubated for 5 mins in presence of NADPH and specific substrates by LC/MS/MS method; assay type: ADME
[4] = molecular target: Cytochrome P450 2C19 (Homo sapiens, UniProt P33261); assay: Inhibition of CYP2C19 in human liver microsomes incubated for 5 mins in presence of NADPH and specific substrates by LC/MS/MS method; assay type: ADME
[5] = Lipophilicity, log D of the compound at pH 7.4; assay type: physicochemical; settings: buffer
[6] = molecular target: T2, Cytochrome P450 3A5 (Homo sapiens, UniProt P20815); assay: Induction of CYP3A5 activation in human hepatocytes at 10 uM incubated for 48 hrs using testosterone substrate relative to rifampicin; assay type: ADME, cell-based, Hepatocyte
Outline: (§1)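 Human hepatocyte CYP3A induction, testosterone probe with 6-β-hydroxytestosterone as marker; activity expressed as % of the rifampicin response; hepatocytes from two donors tested.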

[7] = molecular target: T3, Nuclear receptor subfamily 1 group I member 2 (Homo sapiens, UniProt O75469); assay: Activation of human PXR expressed in human HepG2 cells co-expressing CYP3A4 assessed as CYP3A4 activation at 10 uM by luciferase reporter gene assay relative to rifampicin; assay type: ADME, cell-based; settings: hepg2, 10 µM
T3 sequence (O75469 whole entry): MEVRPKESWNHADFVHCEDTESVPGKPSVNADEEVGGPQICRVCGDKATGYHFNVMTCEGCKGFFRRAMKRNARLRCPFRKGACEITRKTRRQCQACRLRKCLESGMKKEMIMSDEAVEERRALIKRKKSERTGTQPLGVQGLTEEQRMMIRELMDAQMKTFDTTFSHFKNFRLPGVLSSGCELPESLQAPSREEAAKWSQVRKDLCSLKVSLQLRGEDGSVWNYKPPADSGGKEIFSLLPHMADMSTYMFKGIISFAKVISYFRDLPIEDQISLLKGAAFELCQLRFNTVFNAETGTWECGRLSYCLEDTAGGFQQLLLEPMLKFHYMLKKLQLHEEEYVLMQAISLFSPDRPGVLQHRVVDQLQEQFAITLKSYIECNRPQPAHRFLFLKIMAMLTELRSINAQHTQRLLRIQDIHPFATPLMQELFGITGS
Outline: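 Single-concentration PXR reporter gene screen, compound at 10 μM; activation expressed as a percentage of the response to rifampicin, also at 10 μM.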

[8] = molecular target: T4, Cytochrome P450 3A4 (Homo sapiens, UniProt P08684); assay: Induction of CYP3A4 activation in human hepatocytes at 10 uM incubated for 48 hrs using testosterone substrate relative to rifampicin; assay type: ADME, cell-based, Hepatocyte; outline: as §1
[9] = Oral bioavailability in Han Wistar rat at 5 to 10 mg/kg by LC-MS/MS method; assay type: ADME, organism-based; settings: in vivo
[10] = molecular target: T1, Sphingosine 1-phosphate receptor 1; assay: Antagonist activity against S1P1 receptor (unknown origin) expressed in human U2OS cells co-expressing GFP assessed as right-ward shift of S1P-induced response; assay type: cell-based
Outline: (§2)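 S1P concentration-response curves for receptor internalization run at a series of fixed antagonist concentrations, giving both curve shift and maximal internalization.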

[11] = molecular target: T1, Sphingosine 1-phosphate receptor 1; assay: Antagonist activity against S1P1 receptor (unknown origin) expressed in human U2OS cells co-expressing GFP assessed as reduction in maximal amount of S1P-induced receptor translocation; assay type: cell-based; outline: as §2
[12] = molecular target: T4, Cytochrome P450 3A4; assay: Inhibition of CYP3A4 in human liver microsomes incubated for 5 mins in presence of NADPH and specific substrates by LC/MS/MS method; assay type: ADME
[13] = molecular target: T2, Cytochrome P450 3A5; assay: Inhibition of CYP3A5 in human liver microsomes incubated for 5 mins in presence of NADPH and specific substrates by LC/MS/MS method; assay type: ADME
[14] = molecular target: Sphingosine 1-phosphate receptor 1 (Mus musculus) (UniProt O08530); assay: Antagonist activity against mouse S1P1 receptor expressed in human U2OS cells co-expressing GFP assessed as inhibition of S1P-induced receptor translocation; assay type: cell-based
[15] = molecular target: Sphingosine 1-phosphate receptor 3 (Homo sapiens) (UniProt Q99500); assay: Antagonist activity against S1P3 receptor (unknown origin)
Chain of Sphingosine 1-phosphate receptor 3 (Homo sapiens) (Q99500 whole entry): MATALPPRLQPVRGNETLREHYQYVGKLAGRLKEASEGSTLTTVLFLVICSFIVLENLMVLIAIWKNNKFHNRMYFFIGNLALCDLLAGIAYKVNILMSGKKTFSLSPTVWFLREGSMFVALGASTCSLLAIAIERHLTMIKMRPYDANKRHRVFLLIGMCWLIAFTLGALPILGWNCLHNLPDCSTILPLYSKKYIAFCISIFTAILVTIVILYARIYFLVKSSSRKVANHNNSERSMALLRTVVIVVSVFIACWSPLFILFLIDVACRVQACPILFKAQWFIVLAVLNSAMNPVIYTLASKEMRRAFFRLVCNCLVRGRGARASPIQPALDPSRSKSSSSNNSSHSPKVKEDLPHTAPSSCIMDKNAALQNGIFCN

T2 sequence (P20815 whole entry): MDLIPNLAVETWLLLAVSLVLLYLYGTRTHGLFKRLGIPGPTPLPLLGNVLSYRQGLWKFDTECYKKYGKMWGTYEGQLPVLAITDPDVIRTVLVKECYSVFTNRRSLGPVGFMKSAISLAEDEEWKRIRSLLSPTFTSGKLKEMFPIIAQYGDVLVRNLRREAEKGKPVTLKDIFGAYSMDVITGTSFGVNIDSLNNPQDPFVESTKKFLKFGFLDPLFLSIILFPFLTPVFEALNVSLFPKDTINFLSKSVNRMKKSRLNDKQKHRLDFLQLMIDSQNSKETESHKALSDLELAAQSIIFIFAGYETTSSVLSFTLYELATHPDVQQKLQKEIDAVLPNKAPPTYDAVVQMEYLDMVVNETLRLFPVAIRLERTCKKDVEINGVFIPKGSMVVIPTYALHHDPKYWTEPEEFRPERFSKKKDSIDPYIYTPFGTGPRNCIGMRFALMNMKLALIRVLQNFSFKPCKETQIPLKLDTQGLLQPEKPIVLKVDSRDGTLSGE
T4 sequence (P08684 whole entry): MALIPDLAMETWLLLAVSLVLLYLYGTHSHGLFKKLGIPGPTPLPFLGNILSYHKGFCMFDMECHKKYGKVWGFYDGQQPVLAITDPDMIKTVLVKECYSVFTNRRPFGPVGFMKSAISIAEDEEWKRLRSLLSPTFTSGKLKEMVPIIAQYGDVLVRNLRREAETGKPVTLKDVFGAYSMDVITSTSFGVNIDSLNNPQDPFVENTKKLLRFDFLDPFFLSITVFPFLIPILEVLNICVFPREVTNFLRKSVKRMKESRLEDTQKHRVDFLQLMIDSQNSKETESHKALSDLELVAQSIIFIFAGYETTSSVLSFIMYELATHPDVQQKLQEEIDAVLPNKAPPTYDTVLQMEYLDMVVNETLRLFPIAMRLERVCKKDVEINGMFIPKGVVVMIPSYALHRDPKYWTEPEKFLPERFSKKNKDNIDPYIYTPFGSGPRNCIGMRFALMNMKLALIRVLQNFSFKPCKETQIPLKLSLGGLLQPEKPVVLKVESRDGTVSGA
T1 sequence (P21453 whole entry): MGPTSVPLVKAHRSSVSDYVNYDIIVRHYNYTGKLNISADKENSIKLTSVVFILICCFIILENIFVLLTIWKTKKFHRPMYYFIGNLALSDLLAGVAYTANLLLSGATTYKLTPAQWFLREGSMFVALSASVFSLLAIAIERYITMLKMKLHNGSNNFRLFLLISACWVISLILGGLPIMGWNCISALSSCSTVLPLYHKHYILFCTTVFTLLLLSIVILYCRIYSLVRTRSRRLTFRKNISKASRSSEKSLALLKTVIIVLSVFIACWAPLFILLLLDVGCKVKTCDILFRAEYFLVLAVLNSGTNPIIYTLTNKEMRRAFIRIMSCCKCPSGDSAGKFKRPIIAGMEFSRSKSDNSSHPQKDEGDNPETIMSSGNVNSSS
Chain of Cytochrome P450 2C19 (P33261 whole entry): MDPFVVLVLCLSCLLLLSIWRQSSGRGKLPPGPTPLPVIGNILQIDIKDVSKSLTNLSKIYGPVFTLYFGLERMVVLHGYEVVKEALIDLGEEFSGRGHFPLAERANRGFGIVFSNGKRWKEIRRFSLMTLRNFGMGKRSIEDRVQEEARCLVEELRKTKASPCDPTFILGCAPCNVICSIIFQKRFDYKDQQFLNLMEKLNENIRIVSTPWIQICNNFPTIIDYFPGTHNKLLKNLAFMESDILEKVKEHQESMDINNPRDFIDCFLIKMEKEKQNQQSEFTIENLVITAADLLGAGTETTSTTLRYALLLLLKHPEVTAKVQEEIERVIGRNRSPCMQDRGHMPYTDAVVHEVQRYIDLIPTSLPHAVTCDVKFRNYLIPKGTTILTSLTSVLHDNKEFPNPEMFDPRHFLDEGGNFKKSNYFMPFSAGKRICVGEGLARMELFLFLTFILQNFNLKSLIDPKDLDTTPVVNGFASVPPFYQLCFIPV
Chain of Sphingosine 1-phosphate receptor 1 (Mus musculus) (O08530 whole entry): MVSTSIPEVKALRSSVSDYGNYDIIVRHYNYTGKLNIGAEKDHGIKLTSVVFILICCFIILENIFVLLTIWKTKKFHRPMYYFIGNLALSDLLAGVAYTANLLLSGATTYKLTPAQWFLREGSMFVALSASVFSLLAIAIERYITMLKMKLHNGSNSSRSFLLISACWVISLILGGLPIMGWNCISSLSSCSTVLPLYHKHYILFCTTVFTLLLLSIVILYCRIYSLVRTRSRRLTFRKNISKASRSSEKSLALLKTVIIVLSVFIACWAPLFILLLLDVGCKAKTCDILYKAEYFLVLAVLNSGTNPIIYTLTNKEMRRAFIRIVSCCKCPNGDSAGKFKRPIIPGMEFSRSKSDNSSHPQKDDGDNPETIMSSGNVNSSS
Chain of Cytochrome P450 2D6 (P10635 whole entry): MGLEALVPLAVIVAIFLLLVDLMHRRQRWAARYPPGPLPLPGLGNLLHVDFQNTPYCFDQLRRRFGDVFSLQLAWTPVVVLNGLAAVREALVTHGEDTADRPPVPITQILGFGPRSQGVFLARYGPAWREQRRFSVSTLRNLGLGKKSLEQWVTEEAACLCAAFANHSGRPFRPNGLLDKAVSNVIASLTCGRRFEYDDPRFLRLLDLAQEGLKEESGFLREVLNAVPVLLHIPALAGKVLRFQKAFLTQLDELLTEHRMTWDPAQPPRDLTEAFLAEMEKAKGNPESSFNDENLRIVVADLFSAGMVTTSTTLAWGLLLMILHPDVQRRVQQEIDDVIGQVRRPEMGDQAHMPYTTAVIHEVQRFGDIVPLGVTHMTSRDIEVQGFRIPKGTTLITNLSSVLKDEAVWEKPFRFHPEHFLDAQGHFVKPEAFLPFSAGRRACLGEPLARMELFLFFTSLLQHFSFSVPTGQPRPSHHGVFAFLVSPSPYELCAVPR

EC50 [1] | microsomal CLint [2] | also measured | Structure (SMILES)
800 nM | > 100 µL/min/mg | – | CCCn1ncc(S(=O)(=O)N[C@H](C)c2nc3ccc(C(F)(F)F)cc3n2CC)c1C
57 nM | > 100 µL/min/mg | – | CCn1c([C@@H](C)NS(=O)(=O)c2cccc(C#N)c2)nc2ccc(C(F)(F)F)cc21
210 nM | 35 µL/min/mg | IC50 [3]: 230 nM; IC50 [4]: 910 nM | CCn1c(C(C)NS(=O)(=O)c2ccc(Cl)cc2)nc2cnccc21 (centres undefined)
190 nM | < 5 µL/min/mg | – | CCn1c([C@@H](C)NS(=O)(=O)c2ccc(Cl)cc2)nc2cc(C(N)=O)ccc21
800 nM | > 100 µL/min/mg | – | CCn1c([C@@H](C)NS(=O)(=O)c2ccc(Cl)cc2)nc2cccc(Cl)c21
2200 nM | 15 µL/min/mg | – | CCn1c([C@@H](C)NS(=O)(=O)c2cnc(NC(C)=O)s2)nc2ccc(C(F)(F)F)cc21
1100 nM | > 100 µL/min/mg | – | CCn1c([C@@H](C)NS(=O)(=O)c2cnn(C(C)C)c2C)nc2ccc(C(F)(F)F)cc21
1800 nM | > 100 µL/min/mg | – | CCn1c([C@@H](C)NS(=O)(=O)c2ccc(CC(C)C)cc2)nc2ccc(C(F)(F)F)cc21
12 nM | 34 µL/min/mg | – | CCn1c([C@@H](C)NS(=O)(=O)c2ccc(C#N)cc2)nc2ccc(C(F)(F)F)cc21
430 nM | > 100 µL/min/mg | – | CCn1ncc(S(=O)(=O)N[C@H](C)c2nc3ccc(C(F)(F)F)cc3n2CC)c1C
1800 nM | – | – | CCn1c([C@@H](C)NS(=O)(=O)C2CCCC2)nc2ccc(C(F)(F)F)cc21
23500 nM | 30 µL/min/mg | – | CCn1c([C@@H](C)NS(=O)(=O)c2ccc(Cl)cc2)nc2ccc(CN(C)C)cc21
5 nM | 84 µL/min/mg | – | CCn1c([C@@H](C)NS(=O)(=O)c2ccc(Cl)cc2)nc2ccc(CO)cc21
9 nM | > 100 µL/min/mg | – | CCn1c([C@@H](C)NS(=O)(=O)c2ccc(Cl)cc2)nc2ccc(OC)cc21
240 nM | 19 µL/min/mg | – | CCn1c([C@@H](C)NS(=O)(=O)c2c(F)cc(F)cc2F)nc2ccc(C(F)(F)F)cc21
8 nM | 14 µL/min/mg | – | CCn1c([C@@H](C)NS(=O)(=O)c2ccccc2)nc2ccc(C(F)(F)F)cc21
3 nM | – | logD [5]: 1.6; Activity [6]: < 40%; Activity [7]: 32%; Activity [8]: < 40% | CCn1c([C@@H](C)NS(=O)(=O)c2ccc(C#N)cc2)nc2cnc(C(F)(F)F)cc21
1840 nM | < 5 µL/min/mg | – | CCn1c([C@@H](C)NS(=O)(=O)c2ccc(Cl)cc2)nc2ccc(S(C)(=O)=O)cc21
24 nM | > 100 µL/min/mg | – | CCn1c([C@@H](C)NS(=O)(=O)c2ccc(C)cc2)nc2ccc(C(F)(F)F)cc21
9200 nM | < 3 µL/min/mg | – | CCn1c([C@@H](C)NS(=O)(=O)c2ccccn2)nc2ccc(C(F)(F)F)cc21
650 nM | 58 µL/min/mg | – | CCn1c([C@@H](C)NS(=O)(=O)c2cnc(C)n2C)nc2ccc(C(F)(F)F)cc21
1 nM | > 100 µL/min/mg | – | CCn1c([C@@H](C)NS(=O)(=O)c2ccc(Cl)cc2)nc2cc(F)c(Cl)cc21

EC50 [1] | microsomal CLint [2] | also measured | Structure (SMILES)
130 nM | 71 µL/min/mg | – | CCn1c([C@@H](C)NS(=O)(=O)c2ccc(Cl)cc2)nc2cc(C#N)ccc21
50 nM | > 100 µL/min/mg | bioavailability [9]: 5%; inhibition [10]: Active; inhibition [11]: Active | CCn1c([C@@H](C)NS(=O)(=O)c2ccc(Cl)cc2)nc2ccccc21
420 nM | > 100 µL/min/mg | – | CCCn1cc(S(=O)(=O)N[C@H](C)c2nc3ccc(C(F)(F)F)cc3n2CC)c(C)n1
30 nM | > 100 µL/min/mg | IC50 [12]: 830 nM; IC50 [13]: 830 nM | CCn1c([C@@H](C)NS(=O)(=O)c2cccnc2)nc2ccc(C(F)(F)F)cc21
12400 nM | > 100 µL/min/mg | – | CCn1c([C@@H](C)NS(=O)(=O)c2ccc(NC(C)=O)c(C)c2)nc2ccc(C(F)(F)F)cc21
7 nM | 26 µL/min/mg | inhibition [14]: Active | CCn1c([C@@H](C)NS(=O)(=O)c2ccc(F)cc2)nc2ccc(C(F)(F)F)cc21
590 nM | 95 µL/min/mg | – | CCn1cc(S(=O)(=O)N[C@H](C)c2nc3ccc(C(F)(F)F)cc3n2CC)cn1
9000 nM | < 3 µL/min/mg | – | CCn1c([C@@H](C)NS(=O)(=O)C2CC2)nc2ccc(C(F)(F)F)cc21
4000 nM | 43 µL/min/mg | – | CCn1c([C@@H](C)NS(=O)(=O)c2cn(C)c(C)n2)nc2ccc(C(F)(F)F)cc21
34 nM | – | Activity [6]: < 40%; Activity [7]: 14%; Activity [8]: < 40% | CCn1c([C@@H](C)NS(=O)(=O)c2ccc(C#N)cc2)nc2cnccc21
2340 nM | 94 µL/min/mg | – | CCn1c(C(C)NS(=O)(=O)c2ccc(Cl)cc2)nc2cccnc21 (centres undefined)
1000 nM | 28 µL/min/mg | – | CCn1c([C@@H](C)NS(=O)(=O)c2cn(C)nc2C)nc2ccc(C(F)(F)F)cc21
28 nM | – | logD [5]: 1; Activity [6]: < 40%; Activity [7]: 11%; Activity [8]: < 40% | CCn1c([C@@H](C)NS(=O)(=O)c2ccc(C#N)nc2)nc2cnc(OC)cc21
1170 nM | 93 µL/min/mg | – | CCn1c(C(C)NS(=O)(=O)c2ccc(Cl)cc2)nc2ccncc21 (centres undefined)
26 nM | 45 µL/min/mg | IC50 [4]: 40 nM | CCn1c([C@@H](C)NS(=O)(=O)c2ccncc2)nc2ccc(C(F)(F)F)cc21
– | – | inhibition [15]: inactive | CCc1nnc([C@@H](C)NS(=O)(=O)c2ccc(Cl)cc2)n1CC
180 nM | 88 µL/min/mg | – | CCn1c([C@@H](C)NS(=O)(=O)c2ccc(Cl)cc2)nc2cc(CO)ccc21
27 nM | > 100 µL/min/mg | – | CCn1c([C@@H](C)NS(=O)(=O)c2cccc(Cl)c2)nc2ccc(C(F)(F)F)cc21
2420 nM | 45 µL/min/mg | – | CCn1c([C@@H](C)NS(=O)(=O)c2ccc(Cl)cc2)nc2cc(N3CCOCC3)ccc21
310 nM | 15 µL/min/mg | – | CCn1c(C(C)NS(=O)(=O)c2ccc(Cl)cc2)nc2ncccc21 (centres undefined)
6 nM | – | logD [5]: 1.9; Activity [6]: < 40%; Activity [7]: 27%; Activity [8]: < 40% | CCn1c([C@@H](C)NS(=O)(=O)c2ccc(C#N)cc2)nc2cnc(C3CC3)cc21
9 nM | – | logD [5]: 1.4; Activity [6]: < 40%; Activity [7]: 18%; Activity [8]: < 40% | CCn1c([C@@H](C)NS(=O)(=O)c2ccc(C#N)cc2)nc2cnc(OC)cc21
